Screens: PubChem BioAssay, Broad Institute
Only some compounds are listed: those with a hit (about 3.1% of all), similar ones and a draw of the others.
F508del corr: correctors of CFTR F508del function in bronchial epithelial cells; CFBE cells, YFP halide quenching; stimulated with forskolin plus potentiator P3; % fluorescence drop versus neutral controls; activity (quench increase), % at 7.58 µM; actives 0.36% (n = 350,000); AID 720511;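 active = mean added fluorescence quench of at least 8% versus neutral control, with both replicates also reaching 8%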;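 also: cells transiently co-express mutant CFTR-F508del with the halide-sensitive YFP; corrector assay measuring rescue of mutant channel to the surface after 24 h compound exposure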
miR122 inh: inhibitors of miR-122 in Huh7 cells; activation (reporter increase), % at 12.5 µM; Huh7 miR-122 Renilla luciferase sensor, 48 h; neutral wells = 0, positive control = 100; AID 602342; actives 0.3% (n = 340,000);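 active = mean replicate activation score at least 90 and every replicate individually at or above 90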;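 also: higher luciferase means less miR-122 activity so hits act as miR-122 inhibitors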
Env fusion inh: blocks HIV Env-driven cell-cell fusion; HeLa-JRFL Env/CEM21 cell fusion, luciferase; inhibition, % at 12.3 µM; actives 1.1% (n = 360,000); AID 651610;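 active = mean replicate inhibition score of at least 50 and every replicate individually at or above 50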
rRNA inh HTS: inhibitors of bacterial rRNA selective over humanized ribosomes; AID 720706; GFP signal change (wild-type ribosome), % (no concentration beside the values); actives 1.6% (n = 350,000); E. coli WT GFP vs humanized-ribosome RFP mutants, fluorescence, 24 h; active compounds read low; DMSO median 0, no signal -100;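 active = significant combined selectivity score with lowered wild-type GFP, culture density cut under 30%, mutant RFP and density less affected; inactive = any of these conditions unmet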
Cneo AK release: Cryptococcus neoformans lysis via adenylate kinase release | C. neoformans lysis, adenylate kinase release luminescence, 4 h; normalised: neutral wells 0, clomiphene wells 100 | lysis activity, % at 15 µM | actives 0.2% (n = 360,000) | AID 651654;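 active = mean lysis activity across replicates of at least 80%, whatever share of replicates individually reach that level; inactive = mean lysis activity below 80%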
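Assay system: log-phase C. neoformans yeast / Quantity: yeast cell density of 5 × 10^6 cells/mL / Medium: fresh YPD growth medium / Compound: single dose / Timing: static 4 h at 37 °C with compound, 1 h detection / Measured by: adenylate kinase release luminescence / Read-out: lysis from increased AK signal / Benchmarks: Clomiphene as positive lysis control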
GSIS activator: primary screen for activators of insulin secretion dependent on glucose, INS-1E cells, GLuc reporter luminescence. INS-1E GLuc reporter insulin secretion, 2-3 h. activation, % at 16.6 µM. actives 0.61% (n = 370,000). AID 743287;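 active = lowest replicate activation of at least 40%, so every replicate reaches that level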
Each line names hits and unclear results; the compound was inactive in the other large screens; ! = repeats disagree.

CN1C(=O)NC(=O)C2(CCCC2)C1=O	F508del corr 10.3
CC12CCC(=O)C=C1C=CC1C2CCC2(C)C(O)CCC12 (stereo unspecified)	Env fusion inh 81
C[C@@H]1C[C@@H]([C@H](O)CC2CC(=O)NC(=O)C2)C(=O)[C@@H](C)C1	none (no result: Env fusion inh)
O=C(Cc1ccccc1)N1CC2(C1)[C@H](c1ccccc1)[C@H](CO)N2Cc1cccc(Cl)c1	none (no result: miR122 inh, Env fusion inh, Cneo AK release)
Cc1ccccc1-c1ccc([C@H]2[C@@H](CO)N3CCCCN(C(=O)Cc4ccccn4)C[C@H]23)cc1	none (no result: Env fusion inh)
O=Cc1cn(CCCOc2ccccc2)c2ccccc12	rRNA inh HTS -49 (no result: F508del corr, miR122 inh, Cneo AK release)
COc1ccc(-c2ccc3c(c2)CN(C(=S)NCCc2ccccc2)Cc2cnnn2-3)cc1	miR122 inh 119.1
CCC1(CC)C(=O)N(C)C(=O)NC1=NC	none (no result: miR122 inh, Cneo AK release, GSIS activator)
COc1ccc(-n2c(O)c(C(C)=NCCCn3ccnc3)c(=O)[nH]c2=O)cc1	Env fusion inh 69 (no result: F508del corr, rRNA inh HTS, GSIS activator)
O=C(Cc1ccccc1)N1CCCCN2[C@H](CO)[C@@H](c3ccc(-c4ccccc4)cc3)[C@@H]2C1	none (no result: Env fusion inh)
CN1C2CCC1C(C(=O)O)C(O)C2 (stereo unspecified)	none (no result: Env fusion inh)
Cc1ccc(C(=O)Nc2ccc(Cl)cc2C(=O)c2ccccc2)cc1	miR122 inh 114 (no result: F508del corr, rRNA inh HTS)
COC(=O)C12OCC34C(CC5C(C)=C(O)C(=O)CC5(C)C3C(O)C1O)OC(=O)C(OC(=O)/C=C(\C)C(C)C)C24 (stereo unspecified)	Env fusion inh 84.3 (no result: Cneo AK release)
O=Cc1cn(Cc2c(F)cccc2Cl)c2ccccc12	rRNA inh HTS -27
O=Cc1cn(Cc2cccc([N+](=O)[O-])c2)c2ccccc12	rRNA inh HTS -21 (no result: F508del corr, miR122 inh, Cneo AK release)
O=C(Cc1ccccn1)N1CC2(C1)[C@@H](c1ccccc1)[C@@H](CO)N2Cc1ccccn1	none (no result: miR122 inh, Env fusion inh, Cneo AK release)
CC=Cc1ccc2n(c1=O)C[C@H]1[C@H](CO)[C@@H](C(=O)OC)[C@@H]2N1CC1CCCC1 (mixture of isomers)	none (no result: miR122 inh, Env fusion inh, Cneo AK release)
CCCCCCC(=O)c1c(O)n(-c2ccccc2OC)c(=O)[nH]c1=O (tested in a mixture with another compound)	none (no result: GSIS activator)
COOCC1(C(=O)OC)C[C@H](c2ccc(OC)cc2)N(Cc2ccccc2OC)[C@@H]1c1ccccc1C (stereo partly specified)	Env fusion inh 89 (no result: miR122 inh, Cneo AK release, GSIS activator)
Cc1cccc(Cn2cc(C=O)c3ccccc32)c1	none
COc1ccc(SCC2CN(C)CCC2c2ccc(F)cc2)cc1 (stereo unspecified)	rRNA inh HTS -33.5 (no result: miR122 inh, Cneo AK release)
CSc1ncc(Br)c(N2CC2)n1	GSIS activator 42
CCOC(=O)[C@]12Cc3cc(OC)ccc3[C@H]1N(C1CCCCC1)C(=O)c1cc(OC)ccc12	GSIS activator 325 (no result: miR122 inh, Cneo AK release)
COc1ccc(OC(=O)N(C)C[C@@H]2OCc3ccccc3-c3c(n(C)c4ccccc34)C(=O)N([C@@H](C)CO)C[C@H]2C)cc1	none (no result: miR122 inh, Env fusion inh, Cneo AK release)
CC(=O)c1cn(Cc2ccccc2F)c2ccccc12	none
O=Cc1cn(Cc2ccccc2F)c2ccccc12	rRNA inh HTS -25 (no result: Cneo AK release)
Clc1ccc(C[n+]2c(-c3ccccc3)cc(-c3ccccc3)cc2-c2ccccc2)cc1	Env fusion inh 107.2
O=C(Cc1ccncc1)N1CCCCN2[C@H](C1)[C@H](c1ccc(C#Cc3ccccc3F)cc1)[C@@H]2CO	none (no result: Env fusion inh)
O=C(COC(=O)c1ccc(O)cc1)Nc1ccc(Cl)cc1C(=O)c1ccccc1	rRNA inh HTS -43 (no result: miR122 inh, Cneo AK release)
Cc1nn(Cc2ccc(Cl)cc2Cl)c(Cl)c1C(=O)Nc1ccc(OC(F)F)cc1	GSIS activator 71 (no result: F508del corr, rRNA inh HTS)
CCCOP(=O)(OCCC)C(NC(=O)c1cc(OC)c(OC)c(OC)c1)c1ccccc1 (stereo unspecified)	none
CC1CN(c2cc([N+](=O)[O-])ccc2Cl)CC(C)N1 (stereo unspecified)	GSIS activator 41.2 (no result: F508del corr, miR122 inh, Cneo AK release)
COc1cc(C)c(CNCCc2c[nH]c3ccccc23)cc1C	Env fusion inh 81
CCC(COC(=O)c1cc(OC)c(OC)c(OC)c1)(c1ccccc1)N(C)C (stereo unspecified)	F508del corr 9.0!
O=C(NN=Cc1ccc(N(CCCl)CCCl)cc1Cl)c1cccnc1	Env fusion inh 56.0 (no result: miR122 inh, Cneo AK release)
COC(=O)C1C(O)C(C)C(O)C(C)/C=C\C=C(/C)C(=O)Nc2c(C)c(OC(C)=O)c3c(c2O)C(=O)C(C)=C2OCOC(=C23)/C(C)=C/C(C)(O)C(O)C(C)C1O (stereo unspecified)	rRNA inh HTS -17.2 (no result: miR122 inh)
COc1nc(C)nc(NC(=O)NS(=O)(=O)c2ccccc2Cl)n1	F508del corr 14 (no result: rRNA inh HTS, GSIS activator)
COC(=O)[C@H]1[C@H](CO)[C@H]2Cn3c(ccc(-c4cccnc4)c3=O)[C@@H]1N2CCc1ccccc1	none (no result: Env fusion inh)
CCCCCCC(=O)c1c(O)n(-c2ccc(OC)cc2)c(=O)[nH]c1=O (tested in a mixture with another compound)	rRNA inh HTS -20 (no result: miR122 inh, Cneo AK release)
CC(C)OP(=O)(OC(C)C)C(O)c1cccnc1 (stereo unspecified)	none (no result: F508del corr, rRNA inh HTS)
COc1cccc(CNCCc2c[nH]c3ccccc23)c1	none
COc1cccc(C2CCN(C)C2)c1 (stereo unspecified)	none
Cc1[nH]c2ccc(OC(F)(F)F)cc2c1CCNCc1ccc(Cl)cc1	Env fusion inh 93, GSIS activator 214 (no result: miR122 inh)
COc1ccc(C#Cc2ccc([C@@H]3[C@@H](CO)N4CCCCN(C(=O)Cc5cccnc5)C[C@@H]34)cc2)cc1	none (no result: Env fusion inh)
O=P(Nc1ccccc1)(Nc1ccccc1)Oc1ccc(Cl)cc1	miR122 inh 321.9 (no result: Env fusion inh)
COC(=O)[C@@H]1[C@@H](CO)[C@@H]2Cn3c(ccc(C4=CCCCC4)c3=O)[C@H]1N2CC1CCCC1	none (no result: Env fusion inh)
Nc1ncnc2c1ccn2[C@@H]1O[C@H](CO)[C@@H](O)[C@H]1O	none (no result: Env fusion inh, rRNA inh HTS)
C=C1C(=O)O[C@@H]2C[C@@H](C)[C@@H]3C=CC(=O)[C@@]3(C)[C@@H](O)[C@H]12	F508del corr 12.9 (no result: Env fusion inh)
Clc1ccc(COC(Cn2ccnc2)c2ccc(Cl)cc2Cl)c(Cl)c1 (stereo unspecified)	GSIS activator 49!
CC=Cc1ccc2n(c1=O)C[C@@H]1[C@@H](CO)[C@H](C(=O)OC)[C@H]2N1CC1CCOCC1 (mixture of isomers)	none (no result: F508del corr, miR122 inh)
CC(=O)N1[C@@H]2c3ccc(-c4cccc(C(=O)N(C)C)c4)c(=O)n3C[C@H]1[C@H](CO)[C@H]2C(=O)O	none (no result: miR122 inh, Env fusion inh, Cneo AK release)
O=C(Cc1ccccn1)N1CCCCN2[C@H](CO)[C@@H](c3ccc(-c4ccccc4F)cc3)[C@@H]2C1	none (no result: Env fusion inh)
COC1C(C)OC(OC2CC(C)(O)Cc3cc4c(c(O)c32)C(=O)c2c(O)cc3c(c2C4=O)OC2OC3(C)C(O)C(N(C)C)C2O)C(OC)C1(C)OC (stereo unspecified)	F508del corr 20.4, Env fusion inh 70.7 (no result: miR122 inh, Cneo AK release)
CC(C)NC(=O)N1C[C@@H]2N[C@H](C1)C2c1ccccc1 (stereo partly specified)	none (no result: F508del corr, miR122 inh, Env fusion inh, Cneo AK release)
CN1C2CCC1C(C(=O)O)C(OC(=O)c1ccccc1)C2 (stereo unspecified)	GSIS activator 40 (no result: Env fusion inh)
